Entries after “also recorded” stand apart in the source; their conditions may differ.
Legend:
SW480^cld1 cells [1] = assay: Cell viability; type: cell-based, human
How it was run: (§1)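 Claudin-1-overexpressing SW480cld1 and SW620 cells grown in RPMI with 10% FBS and exposed for 72 hours to a range of test compound concentrations. Viability measured by PrestoBlue reagent. EC50 calculated from the concentration–viability data.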

SW620 cells [2] = assay: Cell viability; type: cell-based, human
How it was run: as §1

HCT116 cells [3] = assay: Cell viability; type: cell-based, human; conditions: 25 & 50μM
How it was run: (§2)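 Cells maintained in RPMI plus 10% FBS. Viability read with PrestoBlue reagent per kit protocol after 72 h exposure to test compound.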

SW480^cld2 cells = assay: Cell viability; type: cell-based, human; conditions: 25 & 50μM
How it was run: as §2

SW480 cells = assay: Cell viability; type: cell-based, human; conditions: even at 25μM
SW480^cld1 cells [4] = assay: Anoikis-induced apoptosis assay; type: cell-based
How it was run: (§3)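 Anoikis induced by plating cells on poly-HEMA-coated culture plates. Apoptosis quantified with a cell death detection ELISA. Parental lines were cultured in RPMI with 10% FBS. Claudin-1-overexpressing SW480 and claudin-1-knockdown SW620 derivatives were used.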

SW620 cells [5] = assay: Anoikis-induced apoptosis assay; type: cell-based
HCT116 cells [6] = assay: Anoikis-induced apoptosis assay; type: cell-based, human; conditions: claudin-1 deficient HCT116
SW620^1C cells = assay: Anoikis-induced apoptosis assay; type: cell-based, human; conditions: claudin-1 knockdown SW620^1C
How it was run: as §3

SW620 cells [7] = assay: Transwell matrigel invasion assay; type: cell-based, human; conditions: I-6; claudin-1 overexpressed SW620
SW480^cld1 cells [8] = assay: Transwell matrigel invasion assay; type: cell-based, human; conditions: I-6; claudin-1 overexpressed SW480^cld1
HCT116 cells [9] = assay: Transwell matrigel invasion assay; type: cell-based, human; conditions: I-6; claudin-1 deficient HCT116
[10] = test system: SW480^cld1 xenograft tumor; assay: Subcutaneous xenograft tumor study; type: in vivo, athymic nude mice
How it was run: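 Cells implanted subcutaneously in athymic nude mice, n = 5 per group, vehicle controls. For SW480cld1 with I-6, once-weekly dosing started 10 days after implantation, once tumors were palpable, for two weeks. Caliper volume over time, formula […]. Ki67 and cleaved PARP by IHC. Behavior and body weight monitored.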

[11] = test system: colon tumoroids from APC^min/+ / claudin-1 mice; assay: Tumoroid culture apoptosis; type: cell-based
How it was run: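 Colon tumors from APCmin/+/claudin-1 mice washed in ice-cold PBS and digested with collagenase-containing buffer. Single cells pelleted at 200 x g for 3 min, embedded in Matrigel and plated as tumoroids. Tumoroids exposed to test compound alone or with 5 μM 5-FU, then scored for apoptosis.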

[12] = Plasma pharmacokinetics in mice; type: in vivo
How it was run: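 I-6 given as a single 1 mg/kg intravenous dose to C57BL6 mice (n=5), with serial blood sampling. PDS-0330 given at 5 mg/kg by oral gavage or IP, with ~100 μl blood drawn from the maxillary vein at 5, 15, 30 min and 1, 2, 4, 6, 8, 24 h. Plasma levels in ng/ml; non-compartmental parameters.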

[13] = Tissue bio-distribution in mice; type: in vivo; conditions: both, mouse, liver, po, 5 mg/kg
[14] = Metabolic stability, phase I; type: in vitro ADME, human; conditions: HLM, phase I metabolism, 60 min
How it was run: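 Phase I stability in human liver microsomes (20 mg/ml stock), 100 mM potassium phosphate pH 7.4, 10 mM MgCl2, 2 mM NADPH. Mix pre-incubated 10 min at 37 °C. Output is percent parent remaining per time point. Elimination rate constant taken from first-order plot of ln area ratio versus time.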

[15] = molecular target: T1, claudin-1/Src association (Homo sapiens, UniProt O95832); assay: Proximity ligation assay; type: cell-based
T1 sequence (O95832 1-211): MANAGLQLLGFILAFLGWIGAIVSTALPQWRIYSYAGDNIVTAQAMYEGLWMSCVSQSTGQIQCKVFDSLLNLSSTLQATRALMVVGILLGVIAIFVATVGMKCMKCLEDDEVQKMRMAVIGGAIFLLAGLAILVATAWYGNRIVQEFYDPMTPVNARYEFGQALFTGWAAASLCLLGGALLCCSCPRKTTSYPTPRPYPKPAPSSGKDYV

[16] = test system: pSrc, pAkt, Bcl2, Bcl-xL, survivin, cleaved PARP in SW620 and SW480^cld1 cells; assay: Immunoblotting of signaling and apoptosis markers; type: cell-based, human; conditions: I-6, SW480^cld1 cells
How it was run: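 Treated cells (vehicle or 12.5 and 25 μM) lysed. 10–30 μg protein per lane resolved by SDS-PAGE and immunoblotted, with enhanced chemiluminescence detection on film. Antibodies included p-Src (Tyr416), pAkt and total Akt, with GAPDH or β-actin as loading reference.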

[17] = I-6 1mg/kg intravenous, mice, plasma, 1 mg/kg
[18] = both, C57BL6, mouse, plasma, iv, 1 mg/kg

SMILES: COc1cc2ccccc2cc1C(=O)NC(=S)Nc1ccc(-c2nc3ccccc3[nH]2)cc1 [I-6, N-((4-(1H-benzo[d]imidazol-2-yl)phenyl)carbamothioyl)-3-methoxy-2-naphthamide]
- cell viability (SW480^cld1 cells [1]; 25 & 50μM, P<0.001): significantly decreases cell viability
- EC50 (SW480^cld1 cells [1]; Homo sapiens, 72 h, read-out: EC50, cell viability): 28.4 µM
- effect with 5-FU on cell growth (SW480^cld1 cells [1]; I-6 0.625μM-20μM with 5-FU 5μM): synergistic effect
- cell viability (SW620 cells [2]; 25 & 50μM, P<0.001): significantly decreases cell viability
- EC50 (SW620 cells [2]; Homo sapiens, SW-620, 72 h, read-out: EC50, cell viability): 24.8 µM
- cell viability (HCT116 cells [3]): no significant impact
- cell viability (SW480^cld2 cells): no significant impact
- impact on SW480 cells (SW480 cells): no significant impact
- resistance to anoikis (SW480^cld1 cells [4]; claudin-1 overexpressed SW480^cld1): dramatically inhibits anoikis resistance; also recorded: inhibition of resistance to anoikis
- effect with 5-FU on anoikis resistance (SW480^cld1 cells [4]; co-treatment with 5-FU): synergistic effect
- resistance to anoikis (SW620 cells [5]; claudin-1 overexpressed SW620): inhibition of resistance to anoikis
- effect with 5-FU on anoikis resistance (SW620 cells [5]; co-treatment with 5-FU): synergistic effect
- resistance to anoikis (HCT116 cells [6]): no effect
- resistance to anoikis (SW620^1C cells): no effect
- invasion (SW620 cells [7]): suppresses invasion
- invasion (SW480^cld1 cells [8]): suppresses invasion
- invasion (HCT116 cells [9]): no effect
- Ki67 expression in tumors (IHC) ([10]; I-6 10 mg/kg): significantly inhibited
- cleaved PARP in tumors (IHC) ([10]; I-6 10 mg/kg): significantly increased
- tumor volume and weight at necropsy ([10]; I-6 10 mg/kg once/week, vs vehicle): significantly reduced
- effect with 5-FU on development of xenograft tumor ([10]; co-treatment with 5-FU, nude mice): synergistic effect
- mouse behavior or weight ([10]; during I-6 / 5-FU xenograft studies): no obvious changes
- effect with 5-FU on induction of apoptosis in tumoroids ([11]; I-6 25μM with 5-FU 5μM): synergistic effect
- rate of apoptosis in tumoroids ([11]; I-6 25μM, 48 hours): significantly increased
- time up to which detectable in plasma ([12]; I-6 1mg/kg intravenous, mice): up to 24 h
- AUC0- ∞ [12, 17]: 1207.1 ± 35.6 ng·h/mL
- C0 [12, 17]: 798.3 ± 277.2 ng/mL
- time of plasma peak concentration ([12]; I-6 oral 5mg/kg, mice): 2 h
- AUC(0-t) [12, 18]: 1140 ± 59.6 ng·h/mL
- MRT [12, 18]: 5.6 ± 1.2 h
- half-life [12, 18]: 7 ± 1.6 h
- AUC(0-inf) ([12]; both, C57BL6, mouse, plasma, iv, 1 mg/kg, AUC0- ∞, I-6 1mg/kg intravenous, mice): 1140 ng·h/mL
- C0 ([12]; both, C57BL6, mouse, plasma, iv, 1 mg/kg, C0, I-6 1mg/kg intravenous, mice): 798 ng/mL
- Vd ([12]; both, C57BL6, mouse, plasma, iv, 1 mg/kg, Vd, I-6 1mg/kg intravenous, mice): 8.4 ± 2.1 L/kg
- Vd ([12]; both, C57BL6, mouse, plasma, iv, 1 mg/kg, Vss, I-6 1mg/kg intravenous, mice): 4.7 ± 1.1 L/kg
- Cmax ([12]; both, mouse, plasma, po, 5 mg/kg): 2.8 ng/mL
- concentration at 24 h [13]: 65 ng/g
- drug remaining after 60 min [14]: 49%
- association of claudin-1 with Src [15]: significantly interferes
- Src phosphorylation [16]: significantly interferes

— paper PMC10824272 (Biomedicine & pharmacotherapy = Biomedecine & …, 2023)
